Results reported in ChEMBL document CHEMBL1933033, “Cytotoxic withanolide constituents of Physalis longifolia” (J Nat Prod, 2011).

Key:
[1] = Cytotoxicity against human MDA1986 cells after 72 hrs by MTS assay; format: functional, cell-based; conditions: MDA1986, 72 h
Outline: (§1)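 MTS viability assay on HNSCC (JMAR, MDA-1986), melanoma (B16F10, SKMEL-28) and normal fetal fibroblast (MRC-5) cells. Pure compounds tested at ten concentrations from 50 nM to 20 μM. IC50 values derived from the concentration series.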

[2] = Cytotoxicity against human […] cells after 72 hrs by MTS assay; format: cell-based; outline: as §1
B16-F10 = experiment: Cytotoxicity against mouse B16F10 cells after 72 hrs by MTS assay; format: functional, cell-based; conditions: B16-F10, 72 h; outline: as §1
[3] = Cytotoxicity against human JMAR cells after 72 hrs by MTS assay; format: functional, cell-based; outline: as §1
SK-MEL-28 = experiment: Cytotoxicity against human SK-MEL-28 cells after 72 hrs by MTS assay; format: functional, cell-based; conditions: SK-MEL-28, 72 h; outline: as §1

Compound: CC1=C(CO)C(=O)O[C@@H]([C@@H](C)[C@H]2CC[C@H]3[C@@H]4C[C@H]5O[C@]56[C@@H](O)C=CC(=O)[C@]6(CO)[C@H]4CC[C@]23C)C1
- IC50 [1]: 3.3 µM
- IC50 [2]: > 10 µM
- IC50 (B16-F10): > 10 µM
- IC50 [3]: 5.3 µM
- IC50 (SK-MEL-28): 5.1 µM

Compound: CC(=O)OCC1=C(C)C[C@H]([C@@H](C)[C@H]2CC[C@H]3[C@@H]4C[C@H]5O[C@]56[C@@H](OC(C)=O)C=CC(=O)[C@]6(COC(C)=O)[C@H]4CC[C@]23C)OC1=O
- IC50 [1]: 0.91 µM
- IC50 [2]: 0.58 µM
- IC50 (B16-F10): 0.067 µM
- IC50 [3]: 0.16 µM
- IC50 (SK-MEL-28): 0.54 µM

Compound: CC(=O)OCC1=C(C)C[C@H]([C@@H](C)[C@H]2CC[C@H]3[C@@H]4C[C@H]5O[C@]56[C@@H](OC(C)=O)C=CC(=O)[C@]6(CO)[C@H]4CC[C@]23C)OC1=O
- IC50 [1]: 2.2 µM
- IC50 [2]: 0.41 µM
- IC50 (B16-F10): 0.098 µM
- IC50 [3]: 0.14 µM
- IC50 (SK-MEL-28): 0.81 µM

Compound: CC(=O)OC[C@]12C(=O)C=C[C@H](OC(C)=O)[C@]13O[C@@H]3C[C@H]1[C@@H]3CC[C@H]([C@H](C)[C@H]4CC(C)=C(C)C(=O)O4)[C@@]3(C)CC[C@@H]12
- IC50 [1]: 0.11 µM
- IC50 [2]: 0.51 µM
- IC50 (B16-F10): 0.13 µM
- IC50 [3]: 0.24 µM
- IC50 (SK-MEL-28): 0.27 µM

Compound: CC(=O)OC[C@]12C(=O)C=C[C@H](O)[C@]13O[C@@H]3C[C@H]1[C@@H]3CC[C@H]([C@H](C)[C@H]4CC(C)=C(C)C(=O)O4)[C@@]3(C)CC[C@@H]12
- IC50 [1]: 0.49 µM
- IC50 [2]: 0.16 µM
- IC50 (B16-F10): 0.19 µM
- IC50 [3]: 0.12 µM
- IC50 (SK-MEL-28): 0.64 µM

Compound: CC1=C(CO)C(=O)O[C@@H]([C@@H](C)[C@H]2CC[C@H]3[C@@H]4C[C@H]5O[C@]56[C@@H](O)C=CC(=O)[C@]6(CO)[C@H]4[C@@H](O)C[C@]23C)C1
- IC50 [1]: 2.6 µM
- IC50 [2]: 3.6 µM
- IC50 (B16-F10): 0.49 µM
- IC50 [3]: 0.77 µM
- IC50 (SK-MEL-28): 3 µM

Compound: CO[C@H]1CC(=O)[C@]2(C)[C@H]3CC[C@]4(C)[C@@H]([C@H](C)[C@H]5CC(C)=C(CO)C(=O)O5)CC[C@H]4[C@@H]3C[C@H]3O[C@]32[C@H]1O
- IC50 [1]: > 10 µM
- IC50 [2]: > 10 µM
- IC50 (B16-F10): > 10 µM
- IC50 [3]: > 10 µM
- IC50 (SK-MEL-28): > 10 µM

Compound: CC1=C(CO)C(=O)O[C@@H]([C@@H](C)[C@H]2CC[C@H]3[C@@H]4C[C@H]5O[C@]56[C@@H](O)CCC(=O)[C@]6(C)[C@H]4CC[C@]23C)C1
- IC50 [1]: > 10 µM
- IC50 [2]: > 10 µM
- IC50 (B16-F10): > 10 µM
- IC50 [3]: > 10 µM
- IC50 (SK-MEL-28): > 10 µM

Compound: CC1=C(CO)C(=O)O[C@@H]([C@@H](C)[C@H]2CC[C@H]3[C@@H]4C[C@@H]5O[C@@H]6CC(=O)[C@](C)([C@H]4CC[C@]23C)[C@@]5(O)[C@H]6O)C1
- IC50 [1]: > 10 µM
- IC50 [2]: > 10 µM
- IC50 (B16-F10): > 10 µM
- IC50 [3]: > 10 µM
- IC50 (SK-MEL-28): > 10 µM

Compound: CC1=C(CO)C(=O)O[C@@H]([C@@H](C)[C@H]2CC[C@H]3[C@@H]4C[C@H]5O[C@]56[C@@H](O)[C@@H](OS(=O)(=O)O)CC(=O)[C@]6(C)[C@H]4CC[C@]23C)C1
- IC50 [1]: 0.27 µM
- IC50 [2]: 1.4 µM
- IC50 (B16-F10): 0.18 µM
- IC50 [3]: 0.48 µM
- IC50 (SK-MEL-28): 5.1 µM

Compound: CC1=C(CO[C@@H]2O[C@H](CO)[C@@H](O)[C@H](O)[C@H]2O)C(=O)O[C@@H]([C@@H](C)[C@H]2CC[C@H]3[C@@H]4C[C@H]5O[C@]56[C@@H](O)C=CC(=O)[C@]6(C)[C@H]4CC[C@]23C)C1 [SITOINDOSIDE IX]
- IC50 [1]: > 10 µM
- IC50 [2]: 5.2 µM
- IC50 (B16-F10): 3.7 µM
- IC50 [3]: 4.2 µM
- IC50 (SK-MEL-28): 8.3 µM

Compound: CC1=C(CO)C(=O)O[C@@H]([C@@H](C)[C@H]2CC[C@H]3[C@@H]4C[C@H]5O[C@]56[C@@H](O)[C@@H](O)CC(=O)[C@]6(C)[C@H]4CC[C@]23C)C1 [VISCOSALACTONE B]
- IC50 [1]: > 10 µM
- IC50 [2]: > 10 µM
- IC50 (B16-F10): > 10 µM
- IC50 [3]: > 10 µM
- IC50 (SK-MEL-28): > 10 µM

Compound: CC1=C(CO)C(=O)O[C@@H]([C@@H](C)[C@H]2CC[C@H]3[C@@H]4C[C@H]5O[C@]56[C@@H](O)C=CC(=O)[C@]6(C)[C@H]4CC[C@]23C)C1 [WITHAFERIN A]
- IC50 [1]: 0.8 µM
- IC50 [2]: 0.2 µM
- IC50 (B16-F10): 0.29 µM
- IC50 [3]: 2 µM
- IC50 (SK-MEL-28): 4 µM

Compound: CC1=C(C)C(=O)O[C@@H]([C@@H](C)[C@H]2CC[C@H]3[C@@H]4C[C@H]5O[C@]56[C@@H](O)C=CC(=O)[C@]6(CO)[C@H]4CC[C@]23C)C1 [WITHALONGOLIDE B]
- IC50 [1]: 1.3 µM
- IC50 [2]: 0.4 µM
- IC50 (B16-F10): 0.2 µM
- IC50 [3]: 0.17 µM
- IC50 (SK-MEL-28): 3.9 µM

Compound: CO[C@H]1CC(=O)[C@]2(CO)[C@H]3CC[C@]4(C)[C@@H]([C@H](C)[C@H]5CC(C)=C(CO)C(=O)O5)CC[C@H]4[C@@H]3C[C@H]3O[C@]32[C@H]1O [WITHALONGOLIDE D]
- IC50 [1]: > 10 µM
- IC50 [2]: 6.5 µM
- IC50 (B16-F10): 3.2 µM
- IC50 [3]: 4.7 µM
- IC50 (SK-MEL-28): 9.3 µM

Compound: CO[C@H]1CC(=O)[C@]2(C)[C@@H]3[C@@H](C[C@H]4O[C@]42[C@H]1O)[C@@H]1CC[C@H]([C@H](C)[C@H]2CC(C)=C(CO)C(=O)O2)[C@@]1(C)C[C@@H]3O [WITHALONGOLIDE E]
- IC50 [1]: 8.3 µM
- IC50 [2]: 7.3 µM
- IC50 (B16-F10): 5.6 µM
- IC50 [3]: > 10 µM
- IC50 (SK-MEL-28): > 10 µM

Compound: CC1=C(CO)C(=O)O[C@@H]([C@@H](C)[C@H]2CC[C@H]3[C@@H]4CC=C5C=CC(=O)[C@]5(C)[C@H]4CC[C@]23C)C1 [WITHALONGOLIDE F]
- IC50 [1]: > 10 µM
- IC50 [2]: > 10 µM
- IC50 (B16-F10): > 10 µM
- IC50 [3]: > 10 µM
- IC50 (SK-MEL-28): > 10 µM

Compound: CC1=C(CO)C(=O)O[C@@H]([C@@H](C)[C@H]2CC[C@H]3[C@@H]4C[C@H]5O[C@]56[C@@H](O)[C@@H](OS(=O)(=O)O)CC(=O)[C@]6(CO)[C@H]4CC[C@]23C)C1 [WITHALONGOLIDE G]
- IC50 [1]: 2 µM
- IC50 [2]: 3.3 µM
- IC50 (B16-F10): 1.3 µM
- IC50 [3]: 2.3 µM
- IC50 (SK-MEL-28): 4.8 µM

Compound: CC1=C(CO[C@@H]2O[C@H](CO)[C@@H](O[C@@H]3O[C@@H](C)[C@H](O)[C@@H](O)[C@H]3O)[C@H](O)[C@H]2O)C(=O)O[C@@H]([C@@H](C)[C@H]2CC[C@H]3[C@@H]4C[C@H]5O[C@]56[C@@H](O)C=CC(=O)[C@]6(C)[C@H]4CC[C@]23C)C1 [WITHALONGOLIDE H]
- IC50 [1]: 8.1 µM
- IC50 [2]: 8.7 µM
- IC50 (B16-F10): > 10 µM
- IC50 [3]: 8.2 µM
- IC50 (SK-MEL-28): > 10 µM

Compound: CC1=C(CO)C(=O)O[C@@H]([C@@H](C)[C@H]2CC[C@H]3[C@@H]4CC=C5C[C@@H](O[C@@H]6O[C@H](CO)[C@@H](O)[C@H](O)[C@H]6O)CC(=O)[C@]5(CO)[C@H]4CC[C@]23C)C1 [WITHALONGOLIDE I]
- IC50 [1]: > 10 µM
- IC50 [2]: > 10 µM
- IC50 (B16-F10): > 10 µM
- IC50 [3]: > 10 µM
- IC50 (SK-MEL-28): > 10 µM

Compound: CC1=C(CO[C@@H]2O[C@H](CO)[C@@H](O)[C@H](O)[C@H]2O)C[C@H]([C@@H](C)[C@H]2CC[C@H]3[C@@H]4CC=C5C[C@@H](O)C[C@H](O)[C@]5(CO)[C@H]4CC[C@]23C)OC1=O [WITHALONGOLIDE J]
- IC50 [1]: > 10 µM
- IC50 [2]: > 10 µM
- IC50 (B16-F10): > 10 µM
- IC50 [3]: > 10 µM
- IC50 (SK-MEL-28): > 10 µM

Compound: CC1=C(CO[C@@H]2O[C@H](CO)[C@@H](O)[C@H](O)[C@H]2O)C[C@H]([C@@H](C)[C@H]2CC[C@H]3[C@@H]4C[C@H](O)C5=C(C(=O)C[C@H](O)C5)[C@H]4CC[C@]23C)OC1=O [WITHALONGOLIDE L]
- IC50 [1]: > 10 µM
- IC50 [2]: > 10 µM
- IC50 (B16-F10): > 10 µM
- IC50 [3]: > 10 µM
- IC50 (SK-MEL-28): > 10 µM

Compound: CC1=C(CO[C@@H]2O[C@H](CO)[C@@H](O)[C@H](O)[C@H]2O)C[C@H]([C@@H](C)[C@H]2CC[C@H]3[C@@H]4CCC5=C(C(=O)C[C@H](O)C5)[C@H]4CC[C@]23C)OC1=O [WITHALONGOLIDE M]
- IC50 [1]: > 10 µM
- IC50 [2]: > 10 µM
- IC50 (B16-F10): > 10 µM
- IC50 [3]: > 10 µM
- IC50 (SK-MEL-28): > 10 µM

Compound: CC1=C(CO[C@@H]2O[C@H](CO)[C@@H](O)[C@H](O)[C@H]2O)C[C@H]([C@@H](C)[C@H]2CC[C@H]3[C@@H]4CC(=O)C5=C(CC[C@@H](O)C5)[C@H]4CC[C@]23C)OC1=O [WITHALONGOLIDE N]
- IC50 [1]: > 10 µM
- IC50 [2]: > 10 µM
- IC50 (B16-F10): > 10 µM
- IC50 [3]: > 10 µM
- IC50 (SK-MEL-28): > 10 µM

Compound: CC1=C(CO[C@@H]2O[C@H](CO)[C@@H](O)[C@H](O)[C@H]2O)C[C@H]([C@@H](C)[C@H]2CC[C@H]3[C@@H]4C[C@H](O)c5cccc(O)c5[C@H]4CC[C@]23C)OC1=O [WITHALONGOLIDESAPONIN]
- IC50 [1]: > 10 µM
- IC50 [2]: > 10 µM
- IC50 (B16-F10): > 10 µM
- IC50 [3]: > 10 µM
- IC50 (SK-MEL-28): > 10 µM
